Test results taken from ChEMBL document CHEMBL3352237, “Synthesis and biological evaluation of novel peptide BF2 as an antibacterial agent against clinical isolates of vancomycin-resistant enterococci” (J Med Chem, 2014).

Legend:
[1] = test system: Enterococcus faecium; assay: Bactericidal activity against vancomycin-resistant Enterococcus faecium clinical isolate 12875 after 24 hrs by two-fold serial dilution method; type: functional; conditions: isolate 12875, 24 h
[2] = test system: Enterococcus faecium; assay: Bactericidal activity against vancomycin-resistant Enterococcus faecium clinical isolate 30/48 after 24 hrs by two-fold serial dilution method; type: functional; conditions: isolate 30/48, 24 h
[3] = test system: Enterococcus; assay: Bactericidal activity against vancomycin-resistant Enterococcus ATCC 29212 assessed as log reduction at 2 times MIC after 60 to 120 mins by serial dilution method; type: functional
Summary of the method: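 Time-kill assay: enterococci exposed to peptide at 2× MIC, with viable counts read as log10 CFU/mL over a 60–120 min exposure. Run on ATCC 29212 and a clinical isolate.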

[4] = test system: Enterococcus; assay: Antibacterial activity against Enterococcus infected in iv dosed Wistar albino rat assessed as reduction in cell count after 1 hr relative to control; type: functional, organism-based
Summary of the method: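 Female Wistar albino rats, 40−45 days old, 125−150 g, 5 groups of 3. Enterococci grown in MH broth to log phase, spun at 1000g for 15 min, diluted in PBS to 4 × 10^6 CFU/mL and inoculated i.v. Treatment i.v. 1 h later at 12.5, 25 or 37.5 mg/kg. Vehicle was 0.1 mL PBS i.v.; linezolid 25 mg/kg i.v. was the positive control. Tail-vein blood taken 1 h after treatment, plated on blood agar, incubated at 37 °C in ambient air overnight, and colonies counted.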

[5] = test system: Enterococcus faecalis; assay: Antibacterial activity against vancomycin-resistant Enterococcus faecalis clinical isolate 5814 after overnight incubation by two-fold serial dilution method; type: functional
[6] = test system: Enterococcus faecium; assay: Antibacterial activity against vancomycin-resistant Enterococcus faecium clinical isolate 16475 after overnight incubation by two-fold serial dilution method; type: functional
[7] = test system: Enterococcus faecium; assay: Antibacterial activity against vancomycin-resistant Enterococcus faecium clinical isolate 5484 after overnight incubation by two-fold serial dilution method; type: functional
[8] = test system: Enterococcus faecium; assay: Antibacterial activity against vancomycin-resistant Enterococcus faecium clinical isolate 13246 after overnight incubation by two-fold serial dilution method; type: functional
[9] = test system: Enterococcus faecalis; assay: Bactericidal activity against vancomycin-resistant Enterococcus faecalis clinical isolate 7077 after 24 hrs by two-fold serial dilution method; type: functional; conditions: isolate 7077, 24 h
[10] = test system: Enterococcus faecalis; assay: Bactericidal activity against vancomycin-resistant Enterococcus faecalis clinical isolate 21/235 after 24 hrs by two-fold serial dilution method; type: functional; conditions: isolate 21/235, 24 h
[11] = test system: Enterococcus faecalis; assay: Bactericidal activity against vancomycin-resistant Enterococcus faecalis clinical isolate 22/203 after 24 hrs by two-fold serial dilution method; type: functional; conditions: isolate 22/203, 24 h

H-RWRLLLLKKH-OH showed an MBC [1] of 25 mg/L, an MBC [2] of 25 mg/L and an MBC [3] of 25 mg/L. For the same substance, the Activity [4] was “Dose-dependent effect”, the MIC [5] was 12.5 mg/L and the MIC [6] was 12.5 mg/L. The MIC [7] was 12.5 mg/L, the MIC [8] was 12.5 mg/L and the MBC [9] was 25 mg/L. It also gave an MBC [10] of 25 mg/L and an MBC [11] of 25 mg/L.
